Experimental data taken from ChEMBL document CHEMBL3352465, “The SAR development of substituted purine derivatives as selective CB2 agonists for the treatment of chronic pain” (Bioorg Med Chem Lett, 2014).
Converted amounts (≈) assume the structure as drawn. The source made the active and inactive calls. The rule behind the calls is not given here.

What was measured:
[1] = organism: Rattus norvegicus; assay: Inhibition of GABA gated chloride channel in rat cortex at 10 uM by radioligand binding assay
Procedure, shortened: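 Radioligand binding to GABA-gated chloride channels from rat, run by an outside contract lab.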

[2] = Inhibition of GABA gated chloride channel in rat cortex by radioligand binding assay
[3] = Oral bioavailability in Beagle dog at 1 mg/kg; format: ADME, organism-based, Canis lupus familiaris; details: in vivo
Procedure, shortened: (§1)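 Plasma PK after intravenous and oral dosing at 1 mg/kg each route; male Sprague-Dawley rats and male Beagle dogs. Clearance and steady-state volume from the iv leg, half-life and bioavailability from the po leg.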

[4] = Lipophilicity, log P of the compound; format: physicochemical; details: octanol/water
[5] = Aqueous solubility of the compound at pH 6.5; format: physicochemical
Procedure, shortened: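 Aqueous solubility measured at pH 6.5.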

[6] = Dissociation constant, pKa of the compound; format: physicochemical
[7] = biological target: T1, Cannabinoid receptor 2 (Homo sapiens, UniProt P34972); assay: Agonist activity at human CB2 receptor expressed in CHO cells by [35S]-GTPgammaS binding assay; format: functional, cell-based
[8] = biological target: T1, Cannabinoid receptor 2; assay: Agonist activity at human CB2 receptor expressed in CHO cells by [35S]-GTPgammaS binding assay relative to control; format: functional, cell-based
[9] = biological target: T2, Cannabinoid receptor 1 (Homo sapiens, UniProt P21554); assay: Agonist activity at human CB1 receptor expressed in Sf9 cells by [35S]-GTPgammaS binding assay; format: functional
[10] = biological target: T2, Cannabinoid receptor 1; assay: Agonist activity at human CB1 receptor expressed in Sf9 cells by [35S]-GTPgammaS binding assay relative to control; format: functional
[11] = Drug metabolism in human liver microsomes at 2 uM after 0.5 hr by LC/MS/MS analysis; format: ADME; details: read-out: Drug metabolism
[12] = Drug metabolism in rat liver microsomes at 2 uM after 0.5 hr by LC/MS/MS analysis; format: ADME; details: read-out: Drug metabolism
[13] = Drug metabolism in dog liver microsomes at 2 uM after 0.5 hr by LC/MS/MS analysis; format: ADME, Canis lupus familiaris; details: read-out: Drug metabolism
[14] = Clearance in Sprague-Dawley rat at 1 mg/kg, iv; format: ADME, organism-based; design: dose 1 mg/kg, route intravenous; details: in vivo
[15] = Volume of distribution at steady state in Sprague-Dawley rat at 1 mg/kg, iv and 1 mg/kg, po; format: ADME, organism-based; details: in vivo, read-out: Vdss; procedure, shortened: as §1
[16] = Half life in Sprague-Dawley rat at 1 mg/kg, po; format: ADME, organism-based; design: dose 1 mg/kg, route oral; details: in vivo; procedure, shortened: as §1
[17] = AUC in Sprague-Dawley rat at 1 mg/kg, iv and 1 mg/kg, po; format: ADME, organism-based; details: plasma; procedure, shortened: as §1
[18] = Cmax in Sprague-Dawley rat at 1 mg/kg, iv and 1 mg/kg, po; format: ADME, organism-based; details: in vivo; procedure, shortened: as §1
[19] = Oral bioavailability in Sprague-Dawley rat at 1 mg/kg; format: ADME, organism-based; details: in vivo; procedure, shortened: as §1
[20] = Clearance in Beagle dog at 1 mg/kg, iv; format: ADME, organism-based, Canis lupus familiaris; design: dose 1 mg/kg, route intravenous; details: in vivo
[21] = Volume of distribution at steady state in Beagle dog at 1 mg/kg, iv and 1 mg/kg, po; format: ADME, organism-based, Canis lupus familiaris; details: in vivo, read-out: Vdss; procedure, shortened: as §1
[22] = Half life in Beagle dog at 1 mg/kg, po; format: ADME, organism-based, Canis lupus familiaris; design: dose 1 mg/kg, route oral; details: in vivo; procedure, shortened: as §1
[23] = AUC in Beagle dog at 1 mg/kg, iv and 1 mg/kg, po; format: ADME, organism-based, Canis lupus familiaris; details: plasma; procedure, shortened: as §1
[24] = Cmax in Beagle dog at 1 mg/kg, iv and 1 mg/kg, po; format: ADME, organism-based, Canis lupus familiaris; details: in vivo; procedure, shortened: as §1
[25] = test system: MDCK; assay: Permeability across MDCK cells expressing human P-gp; format: ADME, cell-based, Canis lupus familiaris; details: dog
Procedure, shortened: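 Bi-directional permeability was measured across an MDCK line expressing human P-gp to test whether the compound is a P-gp substrate.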

[26] = biological target: Cytochrome P450 3A4 (Homo sapiens, UniProt P08684); assay: Effect on CYP3A4 (unknown origin) up to 10 uM; format: ADME
[27] = biological target: T3, Cytochrome P450 1A2 (Homo sapiens, UniProt P05177); assay: Effect on CYP1A2 (unknown origin) up to 10 uM; format: ADME
T3 sequence (P05177 whole entry): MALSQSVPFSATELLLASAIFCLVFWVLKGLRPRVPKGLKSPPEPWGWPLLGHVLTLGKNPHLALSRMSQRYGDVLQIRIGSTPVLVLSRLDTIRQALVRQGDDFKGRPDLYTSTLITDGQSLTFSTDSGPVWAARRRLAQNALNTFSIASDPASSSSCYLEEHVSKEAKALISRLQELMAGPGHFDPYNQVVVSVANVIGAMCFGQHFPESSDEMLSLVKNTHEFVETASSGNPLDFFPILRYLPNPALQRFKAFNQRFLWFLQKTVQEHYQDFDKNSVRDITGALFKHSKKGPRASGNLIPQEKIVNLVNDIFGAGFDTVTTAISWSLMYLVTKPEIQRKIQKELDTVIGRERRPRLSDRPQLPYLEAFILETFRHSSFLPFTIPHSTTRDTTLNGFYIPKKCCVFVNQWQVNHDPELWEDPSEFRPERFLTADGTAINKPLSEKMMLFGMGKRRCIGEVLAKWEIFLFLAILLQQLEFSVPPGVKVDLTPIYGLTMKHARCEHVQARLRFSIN

[28] = biological target: Cytochrome P450 2D6 (Homo sapiens, UniProt P10635); assay: Effect on CYP2D6 (unknown origin) up to 10 uM; format: ADME
[29] = biological target: Cytochrome P450 2C9 (Homo sapiens, UniProt P11712); assay: Effect on CYP2C9 (unknown origin) up to 10 uM; format: ADME
[30] = biological target: CYP3A4 (Homo sapiens, UniProt P08684); assay: Drug metabolism assessed as human CYP3A4-mediated oxidative compound turnover; format: ADME; details: recombinant enzyme, read-out: Drug metabolism
Procedure, shortened: (§2)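 Oxidative turnover was assessed with recombinant human P450 enzymes to identify which isoforms contribute to metabolite formation.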

[31] = biological target: CYP2C9 (Homo sapiens, UniProt P11712); assay: Drug metabolism assessed as human CYP2C9-mediated compound turnover; format: ADME; details: recombinant enzyme, read-out: Drug metabolism; procedure, shortened: as §2
[32] = biological target: T4, CYP1A2 (Homo sapiens, UniProt P05177); assay: Drug metabolism assessed as human CYP1A2-mediated compound turnover; format: ADME; details: recombinant enzyme, read-out: Drug metabolism; procedure, shortened: as §2
T4 sequence (P05177 whole entry): T3 sequence (P05177 whole entry)

[33] = Drug excretion in rat urine assessed as phase 2 glucuronide metabolite; format: ADME
[34] = Drug excretion in rat bile assessed as phase 2 glucuronide metabolite; format: ADME
[35] = Drug excretion in rat urine assessed as sulfate metabolite; format: ADME
[36] = Drug excretion in rat bile assessed as sulfate metabolite; format: ADME
[37] = test system: Rattus norvegicus; assay: Analgesic activity in monoiodoacetic acid-induced joint pain rat model assessed as inhibition of differential weight bearing capacity at 1 mg/kg, po administered 20 days post MIA challenge relative to vehicle treated control; format: functional, organism-based; design: dose 1 mg/kg
Procedure, shortened: (§3)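 Rats got 0.3 mg MIA intra-articular into the right knee and saline into the left on day 0. On day 20 they were randomized and dosed po with vehicle (1% CMC in water with 0.25% Tween 80), agonist 1 mg/kg, SR-144528 3 mg/kg, or antagonist given 30 min before agonist. Incapacitance (differential hind-limb weight bearing) was read 2 h after agonist; n = 6/group; Dunnett's test versus vehicle.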

[38] = test system: Rattus norvegicus; assay: Analgesic activity in monoiodoacetic acid-induced joint pain rat model assessed as inhibition of differential weight bearing capacity at 1 mg/kg, po administered 20 days post MIA challenge co-administered with 3 mg/kg SR-144528 relative to vehicle treated control; format: functional, organism-based; procedure, shortened: as §3
[39] = test system: Rattus norvegicus; assay: Analgesic activity in monoiodoacetic acid-induced joint pain rat model assessed as inhibition of differential weight bearing capacity compound administered orally post MIA challenge measured 2 hrs after compound dose on day 12 post MIA challenge relative to vehicle treated control; format: functional; details: po
Procedure, shortened: (§4)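 MIA knee-joint pain in rats; oral doses of 0.1, 0.3 and 1 mg/kg, with diclofenac 5 mg/kg po as comparator. Differential hind-limb weight bearing was measured by incapacitance tester on day 12 post MIA, 2 h after dosing; n = 5/group; Student's t-test versus vehicle. ED50 was derived from the dose response.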

[40] = test system: Rattus norvegicus; assay: Analgesic activity in monoiodoacetic acid-induced joint pain rat model assessed as inhibition of differential weight bearing capacity at 1 mg/kg, po bid for 5 days starting 20 days post MIA challenge relative to vehicle treated control; format: functional, organism-based; design: dose 1 mg/kg
Procedure, shortened: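 MIA knee-joint pain model in rats; repeat oral dosing at 1.0 mg/kg bid for 5 days. Incapacitance efficacy was compared between day 1 and day 5, and plasma exposures were monitored over the period.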

[41] = test system: Rattus norvegicus; assay: Toxicity in rat assessed as hypothermia up to 30 mg/kg, po; format: organism-based; design: dose 30 mg/kg, route oral; details: in vivo
Procedure, shortened: (§5)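 Rats were dosed orally up to 30 mg/kg and checked for hypothermia and for rotorod performance. CP-55,940 0.5 mg/kg ip served as positive control.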

[42] = test system: Rattus norvegicus; assay: Toxicity in rat assessed as behavioral impairment up to 30 mg/kg, po by rotorod test; format: organism-based; design: dose 30 mg/kg, route oral; details: in vivo; procedure, shortened: as §5
[43] = test system: Rattus norvegicus; assay: Analgesic activity in monoiodoacetic acid-induced joint pain rat model assessed as inhibition of differential weight bearing capacity at 5 mg/kg, po measured 2 hrs after compound dose on day 12 post MIA challenge relative to vehicle treated control; format: functional, organism-based; design: dose 5 mg/kg; procedure, shortened: as §4

T2 sequence (P21554 whole entry): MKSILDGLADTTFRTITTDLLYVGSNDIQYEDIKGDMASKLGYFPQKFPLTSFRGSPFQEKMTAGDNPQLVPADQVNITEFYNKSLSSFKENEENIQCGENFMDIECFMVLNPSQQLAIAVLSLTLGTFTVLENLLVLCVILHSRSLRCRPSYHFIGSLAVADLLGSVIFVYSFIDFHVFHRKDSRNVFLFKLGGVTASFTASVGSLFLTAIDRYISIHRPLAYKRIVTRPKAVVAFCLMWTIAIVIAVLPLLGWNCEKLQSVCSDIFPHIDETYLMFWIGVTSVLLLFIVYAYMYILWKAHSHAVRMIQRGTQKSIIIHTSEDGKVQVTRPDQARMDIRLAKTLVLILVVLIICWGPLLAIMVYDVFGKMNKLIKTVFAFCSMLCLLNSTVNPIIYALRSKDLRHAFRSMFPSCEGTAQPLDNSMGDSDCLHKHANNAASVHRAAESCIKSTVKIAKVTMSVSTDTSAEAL
T1 sequence (P34972 whole entry): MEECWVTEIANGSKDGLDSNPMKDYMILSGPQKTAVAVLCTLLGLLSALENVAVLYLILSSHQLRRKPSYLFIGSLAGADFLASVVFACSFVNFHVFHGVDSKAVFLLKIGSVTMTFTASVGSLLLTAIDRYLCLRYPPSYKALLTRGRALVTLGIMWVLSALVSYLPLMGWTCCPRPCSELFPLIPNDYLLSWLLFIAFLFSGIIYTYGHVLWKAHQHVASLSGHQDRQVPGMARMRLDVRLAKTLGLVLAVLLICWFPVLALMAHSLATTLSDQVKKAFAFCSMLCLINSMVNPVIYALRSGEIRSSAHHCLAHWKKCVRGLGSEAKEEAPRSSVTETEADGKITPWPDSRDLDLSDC
Cytochrome P450 2D6, sequence (P10635 whole entry): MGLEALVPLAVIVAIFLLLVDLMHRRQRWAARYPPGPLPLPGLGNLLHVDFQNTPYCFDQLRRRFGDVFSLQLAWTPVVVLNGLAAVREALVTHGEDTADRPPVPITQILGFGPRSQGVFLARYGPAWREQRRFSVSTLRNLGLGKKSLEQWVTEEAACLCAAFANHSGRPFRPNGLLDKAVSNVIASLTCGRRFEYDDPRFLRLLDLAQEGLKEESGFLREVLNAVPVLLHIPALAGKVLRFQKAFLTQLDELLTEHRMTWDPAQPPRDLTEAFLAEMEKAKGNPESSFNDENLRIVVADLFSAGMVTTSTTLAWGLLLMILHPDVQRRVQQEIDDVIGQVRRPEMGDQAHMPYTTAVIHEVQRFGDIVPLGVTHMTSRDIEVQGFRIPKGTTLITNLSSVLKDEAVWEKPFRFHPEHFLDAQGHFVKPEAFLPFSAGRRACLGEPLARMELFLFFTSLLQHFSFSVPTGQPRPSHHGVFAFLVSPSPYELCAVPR
CYP3A4, sequence (P08684 whole entry, canonical isoform): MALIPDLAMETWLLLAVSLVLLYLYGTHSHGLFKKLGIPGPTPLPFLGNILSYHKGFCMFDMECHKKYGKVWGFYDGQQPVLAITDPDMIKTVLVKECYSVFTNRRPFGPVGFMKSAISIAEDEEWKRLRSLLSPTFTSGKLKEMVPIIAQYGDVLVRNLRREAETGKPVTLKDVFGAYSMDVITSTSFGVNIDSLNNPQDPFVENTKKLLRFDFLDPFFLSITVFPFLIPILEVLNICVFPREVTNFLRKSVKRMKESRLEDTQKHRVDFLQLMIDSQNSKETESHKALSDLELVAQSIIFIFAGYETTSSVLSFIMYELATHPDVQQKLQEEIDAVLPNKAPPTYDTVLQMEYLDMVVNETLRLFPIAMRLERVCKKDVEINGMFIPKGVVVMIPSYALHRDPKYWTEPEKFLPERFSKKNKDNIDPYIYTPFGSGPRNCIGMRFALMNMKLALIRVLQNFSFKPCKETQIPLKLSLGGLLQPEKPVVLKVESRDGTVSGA
Cytochrome P450 3A4, sequence (P08684 whole entry): as the sequence (P08684 whole entry, canonical isoform) above
CYP2C9, sequence (P11712 whole entry): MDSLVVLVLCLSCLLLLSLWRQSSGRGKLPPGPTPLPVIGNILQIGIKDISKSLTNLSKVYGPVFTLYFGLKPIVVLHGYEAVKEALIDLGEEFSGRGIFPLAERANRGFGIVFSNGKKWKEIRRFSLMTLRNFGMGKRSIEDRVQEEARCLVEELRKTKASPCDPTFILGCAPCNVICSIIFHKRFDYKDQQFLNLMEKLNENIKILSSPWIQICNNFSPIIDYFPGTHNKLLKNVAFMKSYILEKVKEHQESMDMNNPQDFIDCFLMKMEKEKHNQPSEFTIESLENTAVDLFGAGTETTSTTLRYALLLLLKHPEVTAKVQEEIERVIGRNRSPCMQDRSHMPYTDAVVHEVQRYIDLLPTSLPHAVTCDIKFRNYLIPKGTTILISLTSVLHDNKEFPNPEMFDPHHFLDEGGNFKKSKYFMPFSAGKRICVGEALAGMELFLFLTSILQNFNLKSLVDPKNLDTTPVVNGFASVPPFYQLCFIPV
Cytochrome P450 2C9, sequence (P11712 whole entry): as above

In the case of `Cc1nc(N2CCN(C)CC2)c2nc(-c3ccccc3Cl)n(C3CCOCC3)c2n1` [LY2828360], the inhibition [1] is reported as 85%, the Ki [2] is reported as 2200 nM and the bioavailability [3] is reported as 76%. For the same compound, the logP [4] was 3.2, the solubility [5] was 100 µg/mL (≈ 234 µM) and the pKa [6] was 7.2.
Work on `Cc1nc(N2CCN(C)CC2)c2nc(-c3ccccc3Cl)n(C(C)(C)CO)c2n1` yielded an EC50 [7] of 12.5 nM, an Efficacy [8] of 72.6% and an EC50 [9] of 5000 nM. For the same compound, the Efficacy [10] was 43.2%, the metabolised at 0.5 h, 2 µM [11] was 43% and the metabolised at 0.5 h, 2 µM [12] was 93%. For the same compound, the metabolised at 0.5 h, 2 µM [13] was 90% and the inhibition [1] was 20%.
For `Cc1nc(N2CCN(C)CC2)c2nc(-c3ccccc3Cl)n([C@H](C)CO)c2n1`, the EC50 [7] was 22.4 nM, the Efficacy [8] was 81.8% and the EC50 [9] was > 100000 nM. The metabolised at 0.5 h, 2 µM [11] was 22%, the metabolised at 0.5 h, 2 µM [12] was 50% and the metabolised at 0.5 h, 2 µM [13] was 42%. It also gave an inhibition [1] of 20%, a clearance [14] of 32 mL/min/kg and a Vd [15] of 6 L/kg. It also gave a half-life [16] of 2.3 h, an AUC [17] of 514 ng·h/mL and a Cmax [18] of 87 ng/mL. For the same compound, the bioavailability [19] was 38%, the clearance [20] was 38 mL/min/kg and the Vd [21] was 4 L/kg. It also gave a half-life [22] of 1.7 h, an AUC [23] of 437 ng·h/mL and a Cmax [24] of 43 ng/mL. The bioavailability [3] was 23%, the permeability [25] was “impermeable” and the Activity [26] was “Not Active”. For the same compound, the Activity [27] was “Not Active”, the Activity [28] was “Not Active” and the Activity [29] was “Not Active”. For the same compound, the metabolised [30] was 80%, the metabolised [31] was 80% and the metabolised [32] was 80%. The Drug excretion [33] was “metabolite_detected”, the Drug excretion [34] was “metabolite_detected” and the Drug excretion [35] was “metabolite_detected”. The Drug excretion [36] was “metabolite_detected”, the inhibition [37] was “Active” and the inhibition [38] was “inactive”. For the same compound, the ED50 [39] was 0.16 mg/kg, the inhibition [40] was “Active” and the Activity [41] was “Toxic”. For the same compound, the Activity [42] was “Toxic”, the logP [4] was 3.1 and the solubility [5] was 1800 µg/mL (≈ 4490 µM). For the same compound, the pKa [6] was 7.5 and the inhibition [43] was “Active”.
For `CCN1CCN(c2nc(C)nc3c2nc(-c2ccccc2Cl)n3CCCOC)CC1`, the EC50 [7] was 4.3 nM, the Efficacy [8] was 96.5% and the EC50 [9] was 1380 nM. The Efficacy [10] was 25.7%, the metabolised at 0.5 h, 2 µM [11] was 36% and the metabolised at 0.5 h, 2 µM [12] was 71%. For the same compound, the metabolised at 0.5 h, 2 µM [13] was 99%.
In the case of `Cc1nc(N2CCN(C)CC2)c2nc(-c3ccccc3Cl)n(CC(C)(C)O)c2n1`, the EC50 [7] is reported as 5.9 nM, the Efficacy [8] is reported as 85.4% and the EC50 [9] is reported as > 100000 nM. The metabolised at 0.5 h, 2 µM [11] was 24%, the metabolised at 0.5 h, 2 µM [12] was 92% and the metabolised at 0.5 h, 2 µM [13] was 52%. The inhibition [1] was 83%.
